# Test results published in ChEMBL document CHEMBL1152649, “Synthesis, cytotoxicity and human telomerase inhibition activities of a series of 1,2-heteroannelated anthraquinones and anthra[1,2-d]imidazole-6,11-dione homologues” (2009).
# Legend:
# [1] = Cytotoxicity against human H1299 cells at 1 uM after 48 hrs by MTT assay; format: functional; details: NCI-H1299, 48 h
# Summary of the method: (§1)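 H1299 non-small cell lung cancer cells were grown in RPMI 1640 with 10% FBS, penicillin and streptomycin at 37 °C under 5% CO2. About 2 × 10³ cells per well were seeded and left 24 h. Compounds were dissolved fresh in DMSO, diluted into complete medium and applied for 48 h. MTT was then added for 4 h at 37 °C, followed by lysis buffer (20% SDS, 50% DMF) for 16 h, and absorbance was read at 550 nm.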
# [2] = Cytotoxicity against human H1299 cells at 10 uM after 48 hrs by MTT assay; format: functional; details: NCI-H1299, 48 h; summary of the method: as §1
# [3] = Cytotoxicity against human H1299 cells at 100 uM after 48 hrs by MTT assay; format: functional; details: NCI-H1299, 48 h; summary of the method: as §1
# [4] = system: A549; test: Antiproliferative activity against human A549 cells assessed as cell growth at 10 uM; format: functional; details: read-out: Activity
# Summary of the method: (§2)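 NCI 60 cell line panel, single-dose screen (10^-5 M) run by the developmental therapeutics program protocol. Results are given as growth percent of treated cells relative to untreated control cells for each line.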
# [5] = system: HOP-62; test: Antiproliferative activity against human HOP62 cells assessed as cell growth at 10 uM; format: functional; details: read-out: Activity; summary of the method: as §2
# [6] = Antiproliferative activity against human Hs 578T cells assessed as cell growth at 10 uM; format: functional; details: read-out: Activity; summary of the method: as §2
# [7] = system: MDA-MB-231; test: Antiproliferative activity against human MDA-MB-231 cells assessed as cell growth at 10 uM; format: functional; details: read-out: Activity; summary of the method: as §2
# [8] = system: MDA-MB-435; test: Antiproliferative activity against human MDA-MB-435 cells assessed as cell growth at 10 uM; format: functional; details: read-out: Activity; summary of the method: as §2
# [9] = system: NCI/ADR-RES; test: Antiproliferative activity against human NCI/ADR-RES cells assessed as cell growth at 10 uM; format: functional; details: read-out: Activity; summary of the method: as §2
# [10] = system: T47D; test: Antiproliferative activity against human T47D cells assessed as cell growth at 10 uM; format: functional; details: read-out: Activity
# Summary of the method: (§3)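 NCI 60 cell line panel, single dose (10^-5 M), run per the Developmental Therapeutics Program protocol (one dose mean graph). Each result is the growth percentage of treated cells relative to untreated control cells.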
# [11] = system: OVCAR-3; test: Antiproliferative activity against human OVCAR-3 cells assessed as cell growth at 10 uM; format: functional; details: read-out: Activity; summary of the method: as §2
# [12] = system: OVCAR-4; test: Antiproliferative activity against human OVCAR4 cells assessed as cell growth at 10 uM; format: functional; details: read-out: Activity; summary of the method: as §2
# [13] = system: OVCAR-5; test: Antiproliferative activity against human OVCAR5 cells assessed as cell growth at 10 uM; format: functional; details: read-out: Activity; summary of the method: as §2
# [14] = system: OVCAR-8; test: Antiproliferative activity against human OVCAR8 cells assessed as cell growth at 10 uM; format: functional; details: read-out: Activity; summary of the method: as §2
# [15] = system: CCRF-CEM; test: Antiproliferative activity against human CCRF-CEM cells assessed as cell growth at 10 uM; format: functional; details: read-out: Activity; summary of the method: as §2
# [16] = system: HL-60(TB); test: Antiproliferative activity against human HL-60(TB) cells assessed as cell growth at 10 uM; format: functional; details: read-out: Activity
# Summary of the method: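 NCI Developmental Therapeutics Program 60-cell-line one-dose screen at 10^-5 M. Readout is growth percentage of treated cells relative to untreated control cells.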
# [17] = system: K562; test: Antiproliferative activity against human K562 cells assessed as cell growth at 10 uM; format: functional; details: read-out: Activity; summary of the method: as §2
# [18] = Antiproliferative activity against human RPMI8266 cells assessed as cell growth at 10 uM; format: functional; details: read-out: Activity; summary of the method: as §2
# [19] = system: SR; test: Antiproliferative activity against human SR cells assessed as cell growth at 10 uM; format: functional; details: read-out: Activity; summary of the method: as §3
# [20] = system: 786-0; test: Antiproliferative activity against human 786-0 cells assessed as cell growth at 10 uM; format: functional; details: read-out: Activity; summary of the method: as §2
# [21] = system: A498; test: Antiproliferative activity against human A498 cells assessed as cell growth at 10 uM; format: functional; details: read-out: Activity; summary of the method: as §2
# [22] = system: ACHN; test: Antiproliferative activity against human ACHN cells assessed as cell growth at 10 uM; format: functional; details: read-out: Activity; summary of the method: as §2
# [23] = system: SN12C; test: Antiproliferative activity against human SN12C cells assessed as cell growth at 10 uM; format: functional; details: read-out: Activity; summary of the method: as §2
# [24] = system: TK-10; test: Antiproliferative activity against human TK10 cells assessed as cell growth at 10 uM; format: functional; details: read-out: Activity; summary of the method: as §3
# [25] = system: UO-31; test: Antiproliferative activity against human UO31 cells assessed as cell growth at 10 uM; format: functional; details: read-out: Activity; summary of the method: as §3
# [26] = system: LOX IMVI; test: Antiproliferative activity against human LOXIMVI cells assessed as cell growth at 10 uM; format: functional; details: read-out: Activity; summary of the method: as §2
# [27] = system: M14; test: Antiproliferative activity against human M14 cells assessed as cell growth at 10 uM; format: functional; details: read-out: Activity; summary of the method: as §2
# [28] = system: Malme-3M; test: Antiproliferative activity against human MALME-3M cells assessed as cell growth at 10 uM; format: functional; details: read-out: Activity; summary of the method: as §2
# [29] = system: SK-MEL-2; test: Antiproliferative activity against human SK-MEL-2 cells assessed as cell growth at 10 uM; format: functional; details: read-out: Activity; summary of the method: as §2
# [30] = system: SK-MEL-28; test: Antiproliferative activity against human SK-MEL-28 cells assessed as cell growth at 10 uM; format: functional; details: read-out: Activity; summary of the method: as §2
# [31] = system: SK-MEL-5; test: Antiproliferative activity against human SK-MEL-5 cells assessed as cell growth at 10 uM; format: functional; details: read-out: Activity; summary of the method: as §2
# [32] = system: UACC-257; test: Antiproliferative activity against human UACC257 cells assessed as cell growth at 10 uM; format: functional; details: read-out: Activity; summary of the method: as §3
# [33] = system: PC-3; test: Antiproliferative activity against human PC3 cells assessed as cell growth at 10 uM; format: functional; details: read-out: Activity; summary of the method: as §2
# [34] = system: SF-268; test: Antiproliferative activity against human SF268 cells assessed as cell growth at 10 uM; format: functional; details: read-out: Activity; summary of the method: as §2
# [35] = system: SF-295; test: Antiproliferative activity against human SF295 cells assessed as cell growth at 10 uM; format: functional; details: read-out: Activity; summary of the method: as §2
# [36] = system: SNB-19; test: Antiproliferative activity against human SNB19 cells assessed as cell growth at 10 uM; format: functional; details: read-out: Activity; summary of the method: as §2
# [37] = system: SNB-75; test: Antiproliferative activity against human SNB75 cells assessed as cell growth at 10 uM; format: functional; details: read-out: Activity; summary of the method: as §3
# [38] = system: U-251; test: Antiproliferative activity against human U251 cells assessed as cell growth at 10 uM; format: functional; details: read-out: Activity; summary of the method: as §3
# [39] = system: HOP-92; test: Antiproliferative activity against human HOP92 cells assessed as cell growth at 10 uM; format: functional; details: read-out: Activity; summary of the method: as §2
# [40] = system: NCI-H23; test: Antiproliferative activity against human NCI-H23 cells assessed as cell growth at 10 uM; format: functional; details: read-out: Activity; summary of the method: as §2
# [41] = system: NCI-H322M; test: Antiproliferative activity against human NCI-H322M cells assessed as cell growth at 10 uM; format: functional; details: read-out: Activity; summary of the method: as §2
# [42] = system: NCI-H460; test: Antiproliferative activity against human NCI-H460 cells assessed as cell growth at 10 uM; format: functional; details: read-out: Activity; summary of the method: as §2
# [43] = system: NCI-H522; test: Antiproliferative activity against human NCI-H522 cells assessed as cell growth at 10 uM; format: functional; details: read-out: Activity; summary of the method: as §2
# [44] = system: COLO 205; test: Antiproliferative activity against human COLO205 cells assessed as cell growth at 10 uM; format: functional; details: read-out: Activity; summary of the method: as §2
# [45] = system: HCC 2998; test: Antiproliferative activity against human HCC2998 cells assessed as cell growth at 10 uM; format: functional; details: read-out: Activity; summary of the method: as §2
# [46] = system: HCT-116; test: Antiproliferative activity against human HCT116 cells assessed as cell growth at 10 uM; format: functional; details: read-out: Activity; summary of the method: as §2
# [47] = target: Telomerase reverse transcriptase (Homo sapiens) (UniProt O14746); test: Inhibition of TERT in human H1299 cells assessed as residual transcriptional activity at 10 uM after 24 hrs by SEAP reporter gene assay; values are per cent of control
# Telomerase reverse transcriptase (Homo sapiens), sequence (O14746 whole entry): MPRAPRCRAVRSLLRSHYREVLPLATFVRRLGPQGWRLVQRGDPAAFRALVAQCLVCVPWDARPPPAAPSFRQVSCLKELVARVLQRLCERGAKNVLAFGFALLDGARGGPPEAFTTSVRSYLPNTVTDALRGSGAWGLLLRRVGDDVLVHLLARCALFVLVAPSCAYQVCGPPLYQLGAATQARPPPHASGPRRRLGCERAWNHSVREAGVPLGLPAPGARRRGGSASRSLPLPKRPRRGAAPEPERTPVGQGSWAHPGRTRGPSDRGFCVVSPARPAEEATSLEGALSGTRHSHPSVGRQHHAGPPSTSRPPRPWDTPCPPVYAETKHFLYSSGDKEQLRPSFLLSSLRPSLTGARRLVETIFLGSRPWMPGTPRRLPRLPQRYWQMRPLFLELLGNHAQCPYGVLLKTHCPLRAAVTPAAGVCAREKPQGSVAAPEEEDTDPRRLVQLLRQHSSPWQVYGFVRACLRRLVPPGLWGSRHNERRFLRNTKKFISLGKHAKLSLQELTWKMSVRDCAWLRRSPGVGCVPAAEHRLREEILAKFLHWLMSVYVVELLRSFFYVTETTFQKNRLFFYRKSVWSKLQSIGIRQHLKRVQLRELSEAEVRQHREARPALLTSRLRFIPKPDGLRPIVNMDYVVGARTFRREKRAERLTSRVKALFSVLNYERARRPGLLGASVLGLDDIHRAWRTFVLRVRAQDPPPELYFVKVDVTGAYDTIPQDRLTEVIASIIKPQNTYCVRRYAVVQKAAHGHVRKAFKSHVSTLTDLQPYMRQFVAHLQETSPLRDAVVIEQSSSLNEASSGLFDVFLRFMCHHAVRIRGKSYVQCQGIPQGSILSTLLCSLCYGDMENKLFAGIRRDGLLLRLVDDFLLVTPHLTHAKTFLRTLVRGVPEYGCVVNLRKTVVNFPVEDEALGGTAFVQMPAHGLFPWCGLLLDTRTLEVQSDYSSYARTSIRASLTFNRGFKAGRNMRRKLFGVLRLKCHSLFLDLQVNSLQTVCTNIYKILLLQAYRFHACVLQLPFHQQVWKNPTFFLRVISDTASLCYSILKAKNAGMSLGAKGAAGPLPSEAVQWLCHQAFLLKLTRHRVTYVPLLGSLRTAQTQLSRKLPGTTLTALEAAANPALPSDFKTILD
compound,measurement,setting,value
CCc1nc2ccc3c(c2[nH]1)C(=O)c1ccccc1C3=O,viability at 1 µM,[1],88%
same,viability at 10 µM,[2],82%
same,viability at 100 µM,[3],37%
same,growth at 10 µM,[4],68.2%
same,growth at 10 µM,[5],97.7%
same,growth at 10 µM,[6],-18.6%
same,growth at 10 µM,[7],78%
same,growth at 10 µM,[8],84.4%
same,growth at 10 µM,[9],74.4%
same,growth at 10 µM,[10],63%
same,growth at 10 µM,[11],78.2%
same,growth at 10 µM,[12],48.8%
same,growth at 10 µM,[13],102%
same,growth at 10 µM,[14],72.9%
same,growth at 10 µM,[15],45.4%
same,growth at 10 µM,[16],41.8%
same,growth at 10 µM,[17],64.4%
same,growth at 10 µM,[18],56.2%
same,growth at 10 µM,[19],52.5%
same,growth at 10 µM,[20],76.6%
same,growth at 10 µM,[21],28.9%
same,growth at 10 µM,[22],25%
same,growth at 10 µM,[23],68.5%
same,growth at 10 µM,[24],33.8%
same,growth at 10 µM,[25],23.9%
same,growth at 10 µM,[26],40%
same,growth at 10 µM,[27],60.1%
same,growth at 10 µM,[28],56.9%
same,growth at 10 µM,[29],40.1%
same,growth at 10 µM,[30],86.8%
same,growth at 10 µM,[31],60.8%
same,growth at 10 µM,[32],39.7%
same,growth at 10 µM,[33],48.5%
same,growth at 10 µM,[34],80.4%
same,growth at 10 µM,[35],75.8%
same,growth at 10 µM,[36],74.9%
same,growth at 10 µM,[37],55.1%
same,growth at 10 µM,[38],60.1%
same,growth at 10 µM,[39],41.4%
same,growth at 10 µM,[40],71.4%
same,growth at 10 µM,[41],31.4%
same,growth at 10 µM,[42],59.8%
same,growth at 10 µM,[43],41.5%
same,growth at 10 µM,[44],69.7%
same,growth at 10 µM,[45],67.7%
same,growth at 10 µM,[46],47.6%
same,residual activity,[47],59%
